Test results published in paper PMC3984342 (mAbs, 2013).
Read-outs that look alike come from different tables or passages of the source.

What was measured:
[1] = METH alone, no antibody; ref Riviere et al.[21]; cited from earlier work
[2] = Modified radioimmunoassay; format: binding; details: modified RIA, [3H]-METH tracer, complete inhibition curve
[3] = Isothermal titration calorimetry; format: binding
Outline: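 For isothermal titration calorimetry, 86 μM METH was titrated into 5 μM antibody at 307 rpm. Each run had 28 injections of 10 μL, spaced 200 s, at 37 °C in PBS pH 6.5. A one-site model gave N, ΔH, ΔS and the association constant (the reciprocal of KD). Activity was derived from N and molecular weights, with 2.07 μg METH/mg mAb taken as 100% active.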

[4] = Ch-mAb7F9 pharmacokinetics in rats; format: in vivo, Male, Sprague Dawley rats; details: for ClT / Vdss / t1/2λz: rat
Outline: (§1)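 Male Sprague Dawley rats (n = 12/group), housed individually, got a single IV antibody dose via tail vein over about 2 min. The dose was ultracentrifuged (~100,000 g, 1 h, 5 °C) and diluted in PBS (15 mM sodium phosphate, 150 mM NaCl). METH 1 mg/kg (in 0.9% NaCl) or saline was given SC 24 h later. Six tail-vein samples were drawn over 3 wk. Non-compartmental sparse-sampling analysis used mean concentration per time point: ClT = D/AUC, Vdss = D·AUMC/AUC², […].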

[5] = METH pharmacokinetics in rats after anti-METH mAb treatment; format: in vivo, Male, Sprague Dawley rats; details: rat
Outline: as §1

[6] = format: in vivo, Male, Sprague Dawley rats; details: rats, single antibody dose, throughout the study
Outline: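 Body weights and general health observations were recorded for each rat throughout the 3-week study after the single IV antibody dose and 24-h SC challenge. Body weight and hematocrit are given as mean ± standard deviation.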

[7] = GLP in vivo rat toxicology study
[8] = GLP human tissue cross-reactivity study; details: human tissues, results not shown
[9] = Preliminary surface plasmon resonance study of on-off rates; format: binding; details: data not shown
[10] = Prediction of human elimination half-life from rat values; set-up: species or system humans; details: extrapolated from rat: human ClT about one-third of rat, similar Vdss
[11] = ch-mAb7F9 15 mg/kg IV, saline challenge
[12] = ch-mAb7F9 15 mg/kg IV, with METH 1 mg/kg SC 24 h later
[13] = ch-mAb7F9 150 mg/kg IV, saline challenge
[14] = ch-mAb7F9 150 mg/kg IV, with METH 1 mg/kg SC 24 h later

(+)-methamphetamine
METH ClT [1]: 181400 mL/day/kg | METH Vdss [1]: 9 L/kg | METH t1/2λz [1]: 1.1 h

B1: ch-mAb7F9: human-mouse chimeric anti-METH monoclonal antibody; mAb7F9 variable region joined to human IgG2κ constant domains (antibody, V domains shown)
VH: EIQLQQSGPELGKPGASVKVSCRASGFSFADYYIYWVKQSHGKSLELIGYIDPFNGGDTYNQIFKGKATLTVDKSSSTAFMYLNSLTSEDSAVYYCAAFRNPSFDFWGQGTTLTVSS
VL: QIVLIQSPPIMSASPGEKVTLTCSASSSVSSRYLYWYQQKPGSSPKLWIYGTSNLASGVPARFSGSGSGTSFSLTISSMEAEDAASYFCHQWSSFPFTFGSGTKLEIK
Kd [2]: 6.9 nM | average activity (capacity for binding METH per quantity of mAb) ([3]; first GMP-compliant lot, converted from ITC stoichiometry): 1.96 μg METH bound per mg mAb | Kd ([3]; read-out: KD (ITC, average), ITC, 37 °C, PBS pH 6.5): 49 nM | ClT [4, 11]: 6.9 mL/day/kg | Vdss [4, 11]: 0.1084 L/kg | t1/2λz [4, 11]: 262 h | ClT [4, 12]: 6.1 mL/day/kg | Vdss [4, 12]: 0.1151 L/kg | t1/2λz [4, 12]: 314 h | ClT [4, 13]: 6.5 mL/day/kg | Vdss [4, 13]: 0.1083 L/kg | t1/2λz [4, 13]: 276 h | ClT [4, 14]: 7.6 mL/day/kg | Vdss [4, 14]: 0.1082 L/kg | t1/2λz [4, 14]: 235 h | t1/2λz (range over groups) ([4]; rats, current studies, 15 and 150 mg/kg): 240 to 312 h | decrease of METH clearance compared with mAb7F9 ([5]; 150 mg/kg mAb dose): approximately 50% | METH ClT ([5]; METH 1 mg/kg SC 24 h after mAb 15 mg/kg IV): 13800 mL/day/kg | METH ClT ([5]; METH 1 mg/kg SC 24 h after mAb 150 mg/kg IV): 926 mL/day/kg | decrease of METH Vdss compared with METH alone ([5]; ch-mAb7F9 15 mg/kg): ~ 5 fold | increase in METH t1/2λz compared with METH alone ([5]; ch-mAb7F9 15 mg/kg): 2.1 fold | decrease of METH ClT compared with METH alone ([5]; ch-mAb7F9 15 mg/kg (low dose)): 13 fold | decrease of METH Vdss compared with METH alone ([5]; ch-mAb7F9 150 mg/kg): ~25 fold | increase in METH t1/2λz compared with METH alone ([5]; ch-mAb7F9 150 mg/kg): 5.9 fold | decrease of METH ClT compared with METH alone ([5]; ch-mAb7F9 150 mg/kg (high dose)): 196 fold | health changes (eating behavior, body weight) [6]: no significant health changes | elimination half-life ([7]; GLP rat toxicology study, samples for 56 d, results not shown): 190 to 288 h | no-observed-adverse-effect level, NOAEL ([7]; rat, single doses, GLP): 400 mg/kg | tissue staining [8]: the staining was cytoplasmic | on-off rates of METH binding [9]: both reactions are fast | predicted t1/2λz in humans [10]: ≤ 3 wk
